Reference: ChEMBL document CHEMBL3739287, “Diversification of edaravone via palladium-catalyzed hydrazine cross-coupling: Applications against protein misfolding and oligomerization of beta-amyloid” (Bioorg Med Chem Lett, 2016)

What was measured:
[1] = biological target: T1, Amyloid-beta precursor protein (Homo sapiens, UniProt P05067); assay: Inhibition of amyloid beta (1 to 40 residues) (unknown origin) aggregation at 25 uM incubated for 72 hrs by Thioflavin T assay
Summary of the method: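 Kinetic ThT aggregation format: monomeric Aβ40 (20 μM) with ThT (8 μM) and compound at a single 25 μM concentration. Fluorescence was followed over 72 h, and percent inhibition of aggregation was taken at 72 h.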

[2] = biological target: T1, Amyloid-beta precursor protein; assay: Inhibition of N-alpha-biotinyl-amyloid beta (1 to 42 residues) (unknown origin) oligomerization incubated for 1 hr by sandwich biotin-avidin assay
Summary of the method: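 Sub-nanomolar detection of N-α-biotinyl-Aβ(1–42) oligomers using single-site NeutrAvidin capture with labeled streptavidin detection. The format recognizes multimeric (>20 kDa) oligomers but not monomer. Compounds were tested over 1–50 μM to build dose-response curves, from which IC50 was determined.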

[3] = biological target: T1, Amyloid-beta precursor protein; assay: Inhibition of amyloid beta (1 to 40 residues) (unknown origin) aggregation incubated for 72 hrs by Thioflavin T assay
Summary of the method: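 Aβ40 (20 μM) aggregation in a kinetic format with ThT (8 μM), fluorescence read over 72 h. IC50 came from dose-response curves of percent inhibition and was collected only for compounds giving >50% inhibition at 25 μM in this assay and IC50 <50 μM in the bio-Aβ42 oligomer assay.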

T1 sequence (P05067 whole entry, the tested form may be a part): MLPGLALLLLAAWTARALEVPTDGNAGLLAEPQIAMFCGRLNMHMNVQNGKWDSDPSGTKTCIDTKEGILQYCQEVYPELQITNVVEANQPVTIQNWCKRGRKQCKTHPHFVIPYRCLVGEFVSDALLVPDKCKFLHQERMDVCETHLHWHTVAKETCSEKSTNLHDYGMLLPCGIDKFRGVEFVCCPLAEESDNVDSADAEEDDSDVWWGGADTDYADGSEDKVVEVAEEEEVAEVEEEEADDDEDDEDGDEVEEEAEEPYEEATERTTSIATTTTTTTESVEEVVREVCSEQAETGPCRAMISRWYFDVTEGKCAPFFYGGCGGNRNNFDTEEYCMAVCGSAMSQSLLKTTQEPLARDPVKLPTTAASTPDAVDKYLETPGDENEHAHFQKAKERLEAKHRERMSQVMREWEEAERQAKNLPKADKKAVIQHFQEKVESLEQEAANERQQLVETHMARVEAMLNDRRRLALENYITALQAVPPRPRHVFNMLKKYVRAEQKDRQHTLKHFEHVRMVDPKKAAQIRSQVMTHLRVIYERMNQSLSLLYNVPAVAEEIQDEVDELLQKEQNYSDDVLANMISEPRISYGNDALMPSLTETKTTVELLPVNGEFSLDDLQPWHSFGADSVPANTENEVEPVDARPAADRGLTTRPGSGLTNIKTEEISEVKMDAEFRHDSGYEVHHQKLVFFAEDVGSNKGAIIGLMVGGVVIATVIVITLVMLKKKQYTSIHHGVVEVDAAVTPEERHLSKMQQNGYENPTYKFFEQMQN

inhibition [1]	IC50 [2]	IC50 [3]	SMILES
49%	> 50 µM		CC1=NN(c2ccc(C)c(F)c2)C(=O)C1
56.3%	> 50 µM		CC1=NN(c2ccc(C(F)(F)F)cc2)C(=O)C1
22.7%	> 50 µM		CC1=NN(c2ccccc2C)C(=O)C1
7.4%	> 50 µM		CC1=NN(c2cc(C)ccc2C)C(=O)C1
71.4%	3.5 µM	19.6 µM	CC1=NN(c2ccc(-n3c(-c4ccccc4)cc4ccccc43)cc2)C(=O)C1
50.7%	4 µM	> 50 µM	CC1=NN(c2ccc(N(c3ccccc3)c3ccccc3)cc2)C(=O)C1
78.7%	19.5 µM	5.6 µM	CC1=NN(c2ccc(-c3ccccc3)cc2)C(=O)C1
26.2%	> 50 µM		CC1=NN(c2cc(F)ccc2C)C(=O)C1
47%	16.8 µM		CC1=NN(c2cccc(N3CCCC3)c2)C(=O)C1
69.6%	5.1 µM	3.4 µM	COc1ccc(-c2ccc(N3N=C(C)CC3=O)cc2)cc1
17.2%	> 50 µM		CC1=NN(c2ccccc2)C(=O)C1 [EDARAVONE]
53.4%	2.9 µM	27 µM	CC1=NN(c2cccc(COCc3ccccc3)c2)C(=O)C1
53.2%	3.9 µM	14.5 µM	CC1=NN(c2ccc(-c3cccnc3)cc2)C(=O)C1
56.2%	> 50 µM		CC1=NN(c2ccc3ccccc3c2)C(=O)C1
30.9%	> 50 µM		CC1=NN(c2cccc(C)c2)C(=O)C1
60.6%	4 µM	26 µM	CC1=NN(c2ccc(-n3cccc3)cc2)C(=O)C1
20.2%	> 50 µM		CC1=NN(c2cccnc2)C(=O)C1
48.2%	> 50 µM		COc1cc(N2N=C(C)CC2=O)nc(OC)n1
39.7%	> 50 µM	> 50 µM	COc1cccc(N2N=C(C)CC2=O)c1
26.4%	> 50 µM		COc1cc(F)cc(N2N=C(C)CC2=O)c1
16.3%	> 50 µM		CC1=NN(c2ccc(C)cc2)C(=O)C1
26.3%	> 50 µM		CCc1ccccc1N1N=C(C)CC1=O
